Measurements reported in ChEMBL document CHEMBL1811915, “Discovery of new chromone containing sulfonamides as potent inhibitors of bovine cytosolic carbonic anhydrase” (Bioorg Med Chem, 2011).

Legend:
[1] = Inhibition of bovine carbonic anhydrase assessed as formation of p-nitrophenol from p-nitrophenyl acetate substrate after 30 mins by spectrophotometric method; set-up: species or system Bos taurus
In short: (§1)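 Bovine cytosolic CA (CA-I plus CA-II mix, 98.9% pure), 0.35 U/well, in 50 mM Tris–sulfate pH 7.6 with 0.1 mM ZnCl₂. Compound in DMSO is pre-incubated with enzyme for 10 min at 25 °C and pre-read at 348 nm. p-Nitrophenyl acetate is added to 0.6 mM final, then read at 348 nm after 30 min at 25 °C. Percent inhibition is relative to DMSO control; mean of three independent experiments ± sem.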

Bos taurus = species: Bos taurus; test: Inhibition of bovine carbonic anhydrase assessed as formation of p-nitrophenol from p-nitrophenyl acetate substrate at 0.5 mM after 30 mins by spectrophotometric method; in short: as §1

| SMILES | Ki [1] [µM] | inhibition (Bos taurus) [%] | IC50 [1] [µmol] |
| --- | --- | --- | --- |
| CS(N)(=O)=O [METHANESULFONAMIDE] | 100 |  |  |
| CCOC1Oc2ccc(CC)cc2C(=O)/C1=C\Nc1cccc(S(N)(=O)=O)c1 (centres undefined) |  | 65.3 | 11.71 |
| CCOC1Oc2ccc(F)cc2C(=O)/C1=C\Nc1cccc(S(N)(=O)=O)c1 (centres undefined) |  | 66.8 | 11.37 |
| CCOC1Oc2ccc(Br)cc2C(=O)/C1=C\Nc1cccc(S(N)(=O)=O)c1 (centres undefined) |  | 68.8 | 18.27 |
| CCOC1Oc2c(Br)cc(Br)cc2C(=O)/C1=C\Nc1ccc(S(N)(=O)=O)cc1 (centres undefined) |  | 67.3 | 21.12 |
| CCOC1Oc2c(Br)cc(Br)cc2C(=O)/C1=C\Nc1cccc(S(N)(=O)=O)c1 (centres undefined) |  | 61.2 | 29.12 |
| CCOC1Oc2ccc(Br)cc2C(=O)/C1=C\Nc1ccc(S(N)(=O)=O)cc1 (centres undefined) |  | 65.2 | 16.12 |
| CCOC1Oc2ccc(CC)cc2C(=O)/C1=C\Nc1ccc(S(N)(=O)=O)cc1 (centres undefined) |  | 69.7 | 16.63 |
| CCOC1Oc2ccccc2C(=O)/C1=C\Nc1cccc(S(N)(=O)=O)c1 (centres undefined) |  | 67.6 | 17.72 |
| CCOC1Oc2ccc(F)cc2C(=O)/C1=C\Nc1ccc(S(N)(=O)=O)cc1 (centres undefined) |  | 71.2 | 4.31 |
| NS(=O)(=O)C(F)(F)F [TRIFLUOROMETHANESULFONAMIDE] | 0.002 |  |  |
| CC(=O)Nc1nnc(S(N)(=O)=O)s1 [ACETAZOLAMIDE] |  | 91.3 | 1.13 |
| CCOC1Oc2ccccc2C(=O)/C1=C\Nc1ccc(S(N)(=O)=O)cc1 (centres undefined) |  | 64 | 19.21 |
